Drawing on ChEMBL document CHEMBL1127858, “Synthesis and evaluation of the anti-HIV activity of aza and deaza analogues of isoddA and their phosphates as prodrugs” (J Med Chem, 1994), this text covers EC50, CC50 and Ratio for 16 molecules.

Each structure is given as a SMILES string. Bounds are passed on as bounds.

Test [1] has as its system MT4. Briefly: Effective concentration required to achieve 50% protection of MT-4 cells against cytopathic effect of HIV-2 (8 days). Format: functional, cell-based. Particulars: Homo sapiens, MT4, 192 h. In outline:
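MT-4 cells (1 × 10⁴ per well, RPMI with 10% FCS) with various compound concentrations, infected with 100 CCID50 of HIV-2 CBL 20 from persistently infected CEM supernatant. Viable cells read by MTT. EC50 is the dose giving 50% protection from virus cytopathicity. Mean of three independent experiments.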
In general terms: Damage to the host cells serves as the signal in cytopathic effect assays.

For test [2], the system named is MT4. Briefly: Concentration required to reduce the viability of mock-infected MT-4 cells by 50% (4 days). The class given is functional. Particulars: Homo sapiens, MT4, 96 h. In outline:
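Mock-infected MT-4 cells (1 × 10⁴ per well) in RPMI with 10% FCS, exposed to a range of compound concentrations and incubated 4 days at 37 °C. Viable cells counted by MTT. CC50 is the dose cutting viability by 50%. Mean of three independent experiments. Cultures were checked periodically for mycoplasma.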

Test [3] concerns MT4. Briefly: Effective concentration required to achieve 50% protection of MT-4 cells against cytopathic effect of HIV-1 (4 days). The note with it: Homo sapiens, MT4, 96 h. The class given is functional, cell-based. In outline: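 MT-4 cells (1 × 10⁴ per well, RPMI with 10% FCS) with various compound concentrations, infected with 100 CCID50 of HIV-1 IIIB from persistently infected H9/IIIB supernatant. After 4 days at 37 °C, viable cells read by MTT. EC50 is the dose giving 50% protection from virus cytopathicity. Mean of three independent experiments. Cytotoxicity run in parallel.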

The nature of test [4]: Ratio of CC50 value that of EC50 value(HIV-1). Format: functional. In outline: (§1)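 Selectivity index as the CC50/EC50 ratio. CC50 comes from mock-infected MT-4 viability by MTT. EC50 comes from MTT-measured protection of MT-4 cells infected with 100 CCID50 of HIV-1 IIIB or HIV-2 CBL 20. Data are means of three experiments.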
A short description of test [5]: Ratio of CC50 value that of EC50 value(HIV-2). The class given is functional. In outline: as §1

As for `Cc1cn([C@H]2C[C@H](N=[N+]=[N-])[C@@H](CO)O2)c(=O)[nH]c1=O` [ZIDOVUDINE], the results for the EC50 with MT4 [1] and with MT4 [3] were 0.04 µM and 0.01 µM, respectively. The molecule further had a CC50 in the test on MT4 [2] above 80 µM.

In the case of `Nc1ccnc2c1ncn2C1COC(CO)C1` (configuration not stated), the EC50 in the test with MT4 [1] and in the test on MT4 [3] was above 425 µM in each case. The CC50 in the test on MT4 [2] is above 425 µM.

With `COC(=O)C(C)NP(=O)(OCC1CC(n2nnc3c(N)ncnc32)CO1)Oc1ccccc1` (configuration not stated), the Ratio turned out to be 8.5 in test [4] and 1.4 in test [5]. Besides, the half-maximal effective concentration (EC50) was 105 µM in the test with MT4 [1] and 17 µM in the test with MT4 [3]. Moreover, it took 146 µM to reach half-maximal cytotoxicity in the test with MT4 [2] (CC50).

In the case of `Nc1ncnc2c1ncn2[C@H]1CO[C@@H](CO)C1`, the Ratio in test [4] was above 20; in test [5], above 13. Further, the EC50 in the test with MT4 [1] was 32 µM; in the test with MT4 [3] it was 21 µM. For the same molecule, the CC50 in the test on MT4 [2] was above 425 µM.

On to `Nc1nccc2c1ncn2C1COC(COP(=O)(OCC(Cl)(Cl)Cl)OCC(Cl)(Cl)Cl)C1` (configuration not stated), for which the EC50 in the test with MT4 [1] and in the test with MT4 [3] was above 34 µM throughout. This molecule returned a CC50 with MT4 [2] of 34 µM.

`Nc1nccc2c1nnn2C1COC(COP(=O)(OCC(Cl)(Cl)Cl)OCC(Cl)(Cl)Cl)C1` (configuration not stated): the half-maximal effective concentration (EC50) in the test on MT4 [1] and in the test on MT4 [3] was above 173 µM each time. The molecule also yielded a CC50 in the test on MT4 [2] above 173 µM.

Regarding `Nc1ccnc2c1nnn2C1COC(COP(=O)(OCC(Cl)(Cl)Cl)OCC(Cl)(Cl)Cl)C1` (configuration not stated), the EC50 in the test on MT4 [1] and in the test on MT4 [3] was above 100 µM each time. Further, the 50% cytotoxic concentration (CC50) in the test with MT4 [2] is above 100 µM.

For the molecule `Nc1ccnc2c1ncn2C1COC(COP(=O)(OCC(Cl)(Cl)Cl)OCC(Cl)(Cl)Cl)C1` (configuration not stated), the EC50 with MT4 [1] and in the test with MT4 [3] was above 100 µM each time. In addition, in the test on MT4 [2], the 50% cytotoxic concentration (CC50) is above 100 µM.

Take `Nc1ncnc2c1ncn2C1COC(COP(=O)(OCC(Cl)(Cl)Cl)OCC(Cl)(Cl)Cl)C1` (configuration not stated): the Ratio in test [4] is above 2. Besides, the figures for the EC50 with MT4 [1] and in the test with MT4 [3] were above 173 µM and 87 µM, respectively. For the same molecule, the CC50 with MT4 [2] is at least 173 µM.

On to `Nc1ncnc2c1nnn2C1COC(CO)C1` (configuration not stated), for which the EC50 in the test on MT4 [1] and in the test with MT4 [3] was above 425 µM in each case. In the test on MT4 [2], this molecule displayed a CC50 above 425 µM.

Turning to `Nc1ccnc2c1nnn2C1COC(CO)C1` (configuration not stated), the EC50 in the test with MT4 [1] and in the test with MT4 [3] was above 425 µM each time. In the test on MT4 [2], this molecule showed a CC50 above 425 µM.

As to `COC(=O)C(C)NP(=O)(OCC1CC(n2cnc3c(N)ncnc32)CO1)Oc1ccccc1` (configuration not stated), the Ratio in test [4] is 48; in test [5], 65. For the same molecule, the EC50 in the test with MT4 [1] is 0.04 µM; in the test with MT4 [3], 0.06 µM. In the test with MT4 [2], the CC50 amounted to 2.9 µM.

As to `Nc1ncnc2c1nnn2C1COC(COP(=O)(OCC(Cl)(Cl)Cl)OCC(Cl)(Cl)Cl)C1` (configuration not stated), the concentration for a half-maximal effect (EC50) in the test with MT4 [1] and in the test with MT4 [3] was above 92 µM throughout. Besides, it took 92 µM to reach half-maximal cytotoxicity in the test with MT4 [2] (CC50).

For the molecule `Nc1nccc2c1nnn2C1COC(CO)C1` (configuration not stated), the concentration for a half-maximal effect (EC50) in the test with MT4 [1] and in the test with MT4 [3] was above 425 µM throughout. The molecule further returned a CC50 in the test on MT4 [2] above 425 µM.

In the case of `Nc1nccc2c1ncn2C1COC(CO)C1` (configuration not stated), the EC50 in the test on MT4 [1] and in the test on MT4 [3] was above 425 µM each time. For the same molecule, the CC50 with MT4 [2] was above 425 µM.

As for `O=c1[nH]cnc2c1ncn2[C@H]1CC[C@@H](CO)O1` [DIDANOSINE], the Ratio in test [4] is above 42; in test [5], above 38. Besides, the values for the EC50 with MT4 [1] and with MT4 [3] were 11 µM and 10 µM, respectively. For the same molecule, in the test on MT4 [2], the CC50 was above 425 µM.

Broadly, the EC50 is the concentration at which the effect is half-maximal. Low values mean an effect from little substance, high ones a need for much substance. One may read the CC50 as the concentration that lowers cell viability or growth by half. The low end stands for greater toxicity to the cells, the high end for lower toxicity to the cells.
